The nature of data set [1]: Inhibition of HCV NS4A-tethered single chain NS3 serine protease assessed as Ac-DTEDVVP(Nva)- O-PAP substrate hydrolysis by spectrophotometric assay. On the set-up: species or system Hepacivirus hominis. Summed up:
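Ki* reported for a single P1 diastereomer, within twofold at 95% confidence limit.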

The test system of the next data set is Hepatitis C virus. Description: Antiviral activity against Hepatitis C virus genotype 1 by replicon assay. It counts as functional, organism-based, Hepacivirus hominis. (In antiviral work, replicon cells carry a viral genome segment that copies itself.)
A short description of data set [2]: Selectivity index, ratio of Ki for HNE to Ki for NS4A-tethered single chain NS3 serine protease. The method in brief: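 Compounds tested against human neutrophil elastase as a counter-protease; selectivity expressed as HNE Ki divided by HCV NS3 protease Ki.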
Data set [3] is described as follows: AUC (0 to 6 hrs) in rat at 10 mg/kg, po. Format: ADME, organism-based. On the set-up: time < 6 hr, dose 10 mg/kg, route oral. The conditions noted are these: plasma.
Data set [4] can be described thus: AUC (0 to 6 hrs) in monkey at 10 mg/kg, po. Format: ADME, organism-based, Macaca mulatta. Further details: time < 6 hr, dose 10 mg/kg, route oral. The settings on record: rhesus monkey, plasma.
The nature of data set [5]: AUC (0 to 6 hrs) in dog at 3 mg/kg, po. It counts as ADME, organism-based, Canis lupus familiaris. On the set-up: time < 6 hr, dose 3 mg/kg, route oral. The conditions noted are these: plasma.
Data set [6] in a line: AUC (0 to 6 hrs) in dog at 2 mg/kg, po. Format: ADME, organism-based, Canis lupus familiaris. On the set-up: time < 6 hr, dose 2 mg/kg, route oral. The settings on record: plasma.

The Ki is the equilibrium dissociation constant of an inhibitor or competing ligand from its target. What is called EC90 is the concentration at which the effect reaches the 90% level. On to `CCC[C@H](NC(=O)[C@@H]1[C@@H]2[C@H](CN1C(=O)[C@@H](NC(=O)NC1(CS(=O)(=O)N(C)CC3CC3)CCCCC1)C(C)(C)C)C2(C)C)C(=O)C(=O)NC1CC1`, for which the Ki in data set [1] is 0.009 µM. This molecule came in with a concentration for an effect of 90% (EC90) in the data set on Hepatitis C virus of 0.135 µM.

As usually defined, the AUC(0-t) is exposure summed from dosing to a finite time, without extrapolation to infinity. Turning to `CCC[C@H](NC(=O)[C@@H]1[C@@H]2[C@H](CN1C(=O)[C@@H](NC(=O)NC1([C@@H]3CCN(C)S3(=O)=O)CCCCC1)C(C)(C)C)C2(C)C)C(=O)C(=O)NC1CC1`, the Ki in data set [1] was 0.004 µM. In addition, in the data set on Hepatitis C virus, the EC90 amounted to 0.02 µM. For the same molecule, the Ratio Ki in data set [2] was found to be 340. In addition, in data set [3], the AUC(0-t) at 6 h is 0.1 µM·h.

For the molecule `CCCC[C@H](NC(=O)[C@@H]1[C@@H]2[C@H](CN1C(=O)[C@@H](NC(=O)NC1(CS(=O)(=O)N(C)C3CC3)CCCCC1)C(C)(C)C)C2(C)C)C(=O)C(=O)NC1CC1`, the Ki in data set [1] is 0.011 µM. This molecule also showed an EC90 in the data set on Hepatitis C virus of 0.105 µM. Moreover, the Ratio Ki in data set [2] is 959.

For `CC(C)(C)NC(=O)N[C@H](C(=O)N1C[C@H]2[C@@H]([C@H]1C(=O)NC(CC1CCC1)C(=O)C(N)=O)C2(C)C)C(C)(C)C` (stereo partly drawn) [BOCEPREVIR], the Ki in data set [1] was 0.014 µM. Besides, the AUC(0-t) at 6 h turned out to be 0.1 µM·h in data set [3], 0.3 µM·h in data set [4] and 3.1 µM·h in data set [5].

As to `CN(C1CC1)S(=O)(=O)CC1(NC(=O)N[C@H](C(=O)N2CC3C([C@H]2C(=O)N[C@@H](CCC2CC2)C(=O)C(=O)NC2CC2)C3(C)C)C(C)(C)C)CCCCC1` (single isomer, unassigned), the inhibitory constant (Ki) in data set [1] was 0.006 µM. The molecule further registered an EC90 in the data set on Hepatitis C virus of 0.075 µM. In data set [2], the Ratio Ki was found to be 2480. Further, the AUC(0-t) at 6 h is 0.9 µM·h in data set [3], 4 µM·h in data set [6] and 5.4 µM·h in data set [4].

For the molecule `CCC[C@H](NC(=O)[C@@H]1[C@@H]2[C@H](CN1C(=O)[C@@H](NC(=O)NC1(CS(=O)(=O)N(CC)C3CC3)CCCCC1)C(C)(C)C)C2(C)C)C(=O)C(=O)NC1CC1`, the Ki in data set [1] came out at 0.005 µM. The EC90 with Hepatitis C virus is 0.065 µM. Also, the Ratio Ki in data set [2] came out at 131. Besides, the AUC(0-t) at 6 h in data set [3] turned out to be 1 µM·h; in data set [6], 7.9 µM·h.

Turning to `CN(C1CC1)S(=O)(=O)CC1(NC(=O)N[C@H](C(=O)N2C[C@H]3[C@@H]([C@H]2C(=O)N[C@@H](CC2CC2)C(=O)C(=O)NC2CC2)C3(C)C)C(C)(C)C)CCCCC1`, the Ki in data set [1] was 0.015 µM. Further, in the data set with Hepatitis C virus, the concentration for an effect of 90% (EC90) turned out to be 0.06 µM. Moreover, the Ratio Ki in data set [2] came to 113. The AUC(0-t) at 6 h in data set [3] came to 2.2 µM·h; in data set [6], 1.4 µM·h.

On to `CCC[C@H](NC(=O)[C@@H]1[C@@H]2[C@H](CN1C(=O)[C@@H](NC(=O)NC1(CS(=O)(=O)NC)CCCCC1)C(C)(C)C)C2(C)C)C(=O)C(=O)NC1CC1`, for which the Ki in data set [1] stood at 0.015 µM. Further, in the data set on Hepatitis C virus, the EC90 worked out at 0.3 µM. For the same molecule, in data set [2], the Ratio Ki is 58.

With `CCC[C@H](NC(=O)[C@@H]1[C@@H]2[C@H](CN1C(=O)[C@@H](NC(=O)NC1(CS(=O)(=O)N(C)C(C)(C)CF)CCCCC1)C(C)(C)C)C2(C)C)C(=O)C(=O)NC1CC1`, the Ki in data set [1] worked out at 0.0028 µM. In addition, the EC90 in the data set with Hepatitis C virus was 0.045 µM. Further, the AUC(0-t) at 6 h in data set [3] worked out at 0.1 µM·h; in data set [6] it was 0.2 µM·h.

For `CCC[C@H](NC(=O)[C@@H]1[C@@H]2[C@H](CN1C(=O)[C@@H](NC(=O)NC1(C3CCN(C4CC4)S3(=O)=O)CCCCC1)C(C)(C)C)C2(C)C)C(=O)C(=O)NC1CC1` (single isomer, unassigned), in data set [1], the Ki is 0.004 µM. Further, the EC90 in the data set on Hepatitis C virus was found to be 0.02 µM. In data set [2], the Ratio Ki stood at 340. This molecule also registered an AUC(0-t) at 6 h in data set [3] of 0.1 µM·h.

Regarding `C#CCCC(NC(=O)[C@@H]1[C@@H]2[C@H](CN1C(=O)[C@@H](NC(=O)N[C@H](C(=O)C1CC1)C1CCCCC1)C(C)(C)C)C2(C)C)C(=O)C(=O)NC1CC1` (stereo partly drawn), the Ki in data set [1] came out at 0.004 µM. In the data set on Hepatitis C virus, this molecule yielded an EC90 of 0.055 µM. In addition, the Ratio Ki in data set [2] was determined as 20. Further, the AUC(0-t) at 6 h in data set [6] stood at 0.1 µM·h.

With `CCC[C@H](NC(=O)C1[C@@H]2[C@H](CN1C(=O)[C@@H](NC(=O)NC1([C@@H](C)S(=O)(=O)N(C)C)CCCCC1)C(C)(C)C)C2(C)C)C(=O)C(=O)NC1CC1` (stereo partly drawn), in data set [1], the Ki was 0.002 µM. In the data set on Hepatitis C virus, the 90% effect concentration (EC90) amounted to 0.085 µM. Further, the values for the AUC(0-t) at 6 h in data set [3] and in data set [6] were 0.6 µM·h and 0.1 µM·h, respectively.

Take `CCC[C@H](NC(=O)[C@@H]1[C@@H]2[C@H](CN1C(=O)[C@@H](NC(=O)NC1(CS(=O)(=O)N(C)C)CCCCC1)C(C)(C)C)C2(C)C)C(=O)C(=O)NC1CC1`: in data set [1], the Ki amounted to 0.006 µM. The molecule also returned a 90% effect concentration (EC90) with Hepatitis C virus of 0.055 µM. Further, the Ratio Ki in data set [2] came to 82. For the same molecule, the AUC(0-t) at 6 h came out at 0.6 µM·h in data set [3], 6.1 µM·h in data set [6] and 0.1 µM·h in data set [4].

Regarding `CCC[C@H](NC(=O)[C@@H]1[C@@H]2[C@H](CN1C(=O)[C@@H](NC(=O)NC1(CS(=O)(=O)N(C)C(C)(C)C)CCCCC1)C(C)(C)C)C2(C)C)C(=O)C(=O)NC1CC1`, the Ki in data set [1] amounted to 0.008 µM. In the data set on Hepatitis C virus, this molecule came in with an EC90 of 0.055 µM. The Ratio Ki in data set [2] worked out at 36. The AUC(0-t) at 6 h in data set [3] came out at 0.6 µM·h; in data set [6] it was 0.2 µM·h.

`CCC[C@H](NC(=O)[C@@H]1[C@@H]2[C@H](CN1C(=O)[C@@H](NC(=O)NC1(CS(=O)(=O)N3CCC3)CCCCC1)C(C)(C)C)C2(C)C)C(=O)C(=O)NC1CC1`: the Ki in data set [1] is 0.007 µM. This molecule gave an EC90 in the data set with Hepatitis C virus of 0.08 µM. Besides, the AUC(0-t) at 6 h in data set [3] and in data set [6] was 0.8 µM·h throughout.

For the molecule `CC(C)(C)[C@H](NC(=O)NC1(C(=O)OCc2ccccc2)CCCCC1)C(=O)N1C[C@H]2[C@@H]([C@H]1C(=O)NC(CC1CC1)C(=O)C(N)=O)C2(C)C` (stereo partly drawn), the Ki in data set [1] is 0.049 µM. In the data set with Hepatitis C virus, this molecule registered an EC90 of 0.02 µM. In data set [2], the Ratio Ki worked out at 55. Also, in data set [4], the AUC(0-t) at 6 h came out at 0.05 µM·h.

Consider `CCC[C@H](NC(=O)[C@@H]1[C@@H]2[C@H](CN1C(=O)[C@@H](NC(=O)NC1(CS(=O)(=O)N(C)C3CCC3)CCCCC1)C(C)(C)C)C2(C)C)C(=O)C(=O)NC1CC1`, for which the Ki in data set [1] was found to be 0.007 µM. Further, the 90% effect concentration (EC90) in the data set on Hepatitis C virus is 0.09 µM. The AUC(0-t) at 6 h in data set [3] was determined as 0.3 µM·h; in data set [6] it was 0.2 µM·h.

With `CCC[C@H](NC(=O)[C@@H]1[C@@H]2[C@H](CN1C(=O)[C@@H](NC(=O)NC1(CS(=O)(=O)N(C)C3CC3)CCCCC1)C(C)(C)C)C2(C)C)C(=O)C(=O)NC1CC1`, the Ki in data set [1] turned out to be 0.008 µM. Also, in the data set on Hepatitis C virus, the 90% effect concentration (EC90) worked out at 0.055 µM. In addition, the Ratio Ki in data set [2] is 82. Also, the AUC(0-t) at 6 h in data set [3] was 1.8 µM·h; in data set [6] it was 6.9 µM·h; in data set [4] it was 3.3 µM·h.

Turning to `CCC[C@H](NC(=O)[C@@H]1[C@@H]2[C@H](CN1C(=O)[C@@H](NC(=O)NC1(CS(=O)(=O)N(C)CC)CCCCC1)C(C)(C)C)C2(C)C)C(=O)C(=O)NC1CC1`, the Ki in data set [1] turned out to be 0.009 µM. The same molecule displayed a 90% effect concentration (EC90) with Hepatitis C virus of 0.065 µM. Besides, the Ratio Ki in data set [2] worked out at 64. In addition, the values for the AUC(0-t) at 6 h in data set [3], in data set [6] and in data set [4] were 1.5 µM·h, 0.5 µM·h and 0.1 µM·h, respectively.

Consider `CCC[C@H](NC(=O)[C@@H]1[C@@H]2[C@H](CN1C(=O)[C@@H](NC(=O)NC1(CS(=O)(=O)N(C(C)C)C3CC3)CCCCC1)C(C)(C)C)C2(C)C)C(=O)C(=O)NC1CC1`, for which, in data set [1], the inhibitory constant (Ki) was 0.006 µM. The same molecule registered an EC90 with Hepatitis C virus of 0.1 µM. Further, the AUC(0-t) at 6 h in data set [3] was 1.7 µM·h; in data set [6] it was 0.5 µM·h.

Turning to `CCC[C@H](NC(=O)[C@@H]1[C@@H]2[C@H](CN1C(=O)[C@@H](NC(=O)NC1([C@H](C)S(=O)(=O)N(C)C)CCCCC1)C(C)(C)C)C2(C)C)C(=O)C(=O)NC1CC1`, the Ki in data set [1] stood at 0.022 µM.

With `CCC[C@H](NC(=O)[C@@H]1[C@@H]2[C@H](CN1C(=O)[C@@H](NC(=O)NC1(CS(=O)(=O)N(C)C(C)C)CCCCC1)C(C)(C)C)C2(C)C)C(=O)C(=O)NC1CC1`, in data set [1], the Ki turned out to be 0.007 µM. The EC90 in the data set with Hepatitis C virus was 0.07 µM. Also, the Ratio Ki in data set [2] was 97. In addition, the AUC(0-t) at 6 h in data set [3] worked out at 0.9 µM·h; in data set [6], 0.2 µM·h.

Take `CCC[C@H](NC(=O)[C@@H]1[C@@H]2[C@H](CN1C(=O)[C@@H](NC(=O)NC1(CS(=O)(=O)N3CCOCC3)CCCCC1)C(C)(C)C)C2(C)C)C(=O)C(=O)NC1CC1`: in data set [1], the Ki turned out to be 0.008 µM. In the data set with Hepatitis C virus, this molecule registered an EC90 of 0.045 µM. The Ratio Ki in data set [2] amounted to 135. Besides, the AUC(0-t) at 6 h in data set [3] and in data set [6] was 0.3 µM·h each time.

The values above are taken from ChEMBL document CHEMBL1157579, “Discovery of potent sulfonamide P4-capped ketoamide second generation inhibitors of hepatitis C virus NS3 serine protease with favorable pharmacokinetic profiles in preclinical species” (Bioorg Med Chem, 2010).
